Measured values published in ChEMBL document CHEMBL4229344 (Eur J Med Chem, 2018).

How the values were obtained:
[1] = target: Serine/threonine-protein kinase SIK2 (Homo sapiens) (UniProt Q9H0K1); assay: Binding affinity to wild-type human full length SIK2 (M1 to N926 residues) expressed in bacterial expression system assessed as residual binding level at 1 uM by Kinomescan method relative to control
Summary of the method: (§1)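 KINOMEscan competition binding against 468 purified kinases/mutants, test compound at 1 µM; residual binding relative to control.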

[2] = test system: Tyrosine-protein kinase ABL1 (Homo sapiens), P00519 [H396P]; assay: Binding affinity to human phosphorylated ABL1 H396P mutant (S229 to K512 residues) expressed in mammalian expression system assessed as residual binding level at 1 uM by Kinomescan method relative to control
Summary of the method: (§2)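 Single-concentration (1 μM) competition-binding screen run by KINOMEscan against a panel of 468 purified kinases and mutants. The read-out is the relative binding activity of the test compound to each kinase.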

[3] = target: Tyrosine-protein kinase Srms (Homo sapiens) (UniProt Q9H3Y6); assay: Binding affinity to wild-type human partial length SRMS (L208 to P488 residues) expressed in mammalian expression system assessed as residual binding level at 1 uM by Kinomescan method relative to control
[4] = target: Phosphorylase b kinase gamma catalytic chain, skeletal muscle/heart isoform (Homo sapiens) (UniProt Q16816); assay: Binding affinity to wild-type human full length PHKG1 (M1 to Y387 residues) expressed in bacterial expression system assessed as residual binding level at 1 uM by Kinomescan method relative to control; summary of the method: as §1
[5] = target: Protein kinase C eta type (Homo sapiens) (UniProt P24723); assay: Binding affinity to wild-type human partial length PRKCH (S324 to P683 residues) expressed in bacterial expression system assessed as residual binding level at 1 uM by Kinomescan method relative to control
[6] = target: Homeodomain-interacting protein kinase 2 (Homo sapiens) (UniProt Q9H2X6); assay: Binding affinity to wild-type human partial length HIPK2 (M153 to S564 residues) expressed in mammalian expression system assessed as residual binding level at 1 uM by Kinomescan method relative to control
[7] = target: Tyrosine-protein kinase HCK (Homo sapiens) (UniProt P08631); assay: Binding affinity to wild-type human full length HCK (M22 to P526 residues) expressed in bacterial expression system assessed as residual binding level at 1 uM by Kinomescan method relative to control; summary of the method: as §1
[8] = target: Calcium-dependent protein kinase 1 (Plasmodium falciparum) (UniProt P62344); assay: Binding affinity to wild-type Plasmodium falciparum 3D7 full length CDPK1 (M1 to S524 residues) expressed in mammalian expression system assessed as residual binding level at 1 uM by Kinomescan method relative to control; summary of the method: as §1
[9] = target: Serine/threonine-protein kinase TNNI3K (Homo sapiens) (UniProt Q59H18); assay: Binding affinity to wild-type human full length TNNI3K (M1 to S835 residues) expressed in bacterial expression system assessed as residual binding level at 1 uM by Kinomescan method relative to control
Summary of the method: (§3)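 Single-concentration KINOMEscan (DiscoverX) binding screen at 1 μM against a panel of 468 purified kinases and mutants. The read-out is binding relative to control.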

[10] = target: Serine/threonine-protein kinase TAO3 (Homo sapiens) (UniProt Q9H2K8); assay: Binding affinity to wild-type human partial length TAOK3 (M1 to T316 residues) expressed in mammalian expression system assessed as residual binding level at 1 uM by Kinomescan method relative to control
[11] = target: Serine/threonine-protein kinase 17A (Homo sapiens) (UniProt Q9UEE5); assay: Binding affinity to wild-type human partial length DRAK1 (R32 to E363 residues) expressed in bacterial expression system assessed as residual binding level at 1 uM by Kinomescan method relative to control
[12] = target: Mast/stem cell growth factor receptor Kit (Homo sapiens, UniProt P10721); assay: Binding affinity to wild-type human partial length KIT (I571 to D952 residues) expressed in bacterial expression system assessed as residual binding level at 1 uM by Kinomescan method relative to control
[13] = test system: Receptor-type tyrosine-protein kinase FLT3 (Homo sapiens), P36888 [D835V]; assay: Binding affinity to human partial length FLT3 D835V mutant (V592 to Y969 residues) expressed in bacterial expression system assessed as residual binding level at 1 uM by Kinomescan method relative to control
Summary of the method: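 Kinome-wide single-concentration binding screen (KINOMEscan) at 1 μM against a panel of 468 purified kinases and mutants. Read-out is relative binding of each kinase compared with control. Selectivity across the panel was summarised as an S(10) score.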

[14] = target: Ephrin type-A receptor 3 (Homo sapiens) (UniProt P29320); assay: Binding affinity to wild-type human partial length EPHA3 (D604 to K889 residues) expressed in bacterial expression system assessed as residual binding level at 1 uM by Kinomescan method relative to control
Summary of the method: (§4)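 Kinome-wide competition binding screen against a panel of 468 purified kinases/mutants, with the test compound at a single concentration of 1 μM. Read-out is the relative binding activity of each kinase in the presence of compound.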

[15] = target: High affinity nerve growth factor receptor (Homo sapiens) (UniProt P04629); assay: Binding affinity to wild-type human partial length TRKA (G475 to G790 residues) expressed in mammalian expression system assessed as residual binding level at 1 uM by Kinomescan method relative to control
[16] = target: Homeodomain-interacting protein kinase 3 (Homo sapiens) (UniProt Q9H422); assay: Binding affinity to wild-type human partial length HIPK3 (M153 to N562 residues) expressed in mammalian expression system assessed as residual binding level at 1 uM by Kinomescan method relative to control
[17] = target: Bone morphogenetic protein receptor type-1B (Homo sapiens) (UniProt O00238); assay: Binding affinity to wild-type human partial length BMPR1B (D178 to L502 residues) expressed in mammalian expression system assessed as residual binding level at 1 uM by Kinomescan method relative to control; summary of the method: as §3
[18] = target: Beta-adrenergic receptor kinase 1 (Homo sapiens) (UniProt P25098); assay: Binding affinity to wild-type human full length GRK2 (M1 to L689 residues) expressed in mammalian expression system assessed as residual binding level at 1 uM by Kinomescan method relative to control; summary of the method: as §2
[19] = target: Homeodomain-interacting protein kinase 4 (Homo sapiens) (UniProt Q8NE63); assay: Binding affinity to wild-type human partial length HIPK4 (M1 to V384 residues) expressed in bacterial expression system assessed as residual binding level at 1 uM by Kinomescan method relative to control; summary of the method: as §4
[20] = target: cGMP-dependent protein kinase 2 (Homo sapiens) (UniProt Q13237); assay: Binding affinity to wild-type human partial length PRKG2 (S422 to F762 residues) expressed in mammalian expression system assessed as residual binding level at 1 uM by Kinomescan method relative to control
[21] = target: Ribosomal protein S6 kinase alpha-6 (Homo sapiens) (UniProt Q9UK32); assay: Binding affinity to wild-type human partial length N-terminal RSK4 kinase domain 1 (M1 to E397 residues) expressed in mammalian expression system assessed as residual binding level at 1 uM by Kinomescan method relative to control
[22] = target: Platelet-derived growth factor receptor alpha (Homo sapiens, UniProt P16234); assay: Inhibition of PDGF-induced PDGFRalpha autophosphorylation at Y1018 residue in human NCI-H1703 cells after 2 hrs in presence of PDGF-AA by Western blot analysis; assay type: cell-based

Chain of Ribosomal protein S6 kinase alpha-6 (Homo sapiens) (Q9UK32 whole entry, the tested form may be a part): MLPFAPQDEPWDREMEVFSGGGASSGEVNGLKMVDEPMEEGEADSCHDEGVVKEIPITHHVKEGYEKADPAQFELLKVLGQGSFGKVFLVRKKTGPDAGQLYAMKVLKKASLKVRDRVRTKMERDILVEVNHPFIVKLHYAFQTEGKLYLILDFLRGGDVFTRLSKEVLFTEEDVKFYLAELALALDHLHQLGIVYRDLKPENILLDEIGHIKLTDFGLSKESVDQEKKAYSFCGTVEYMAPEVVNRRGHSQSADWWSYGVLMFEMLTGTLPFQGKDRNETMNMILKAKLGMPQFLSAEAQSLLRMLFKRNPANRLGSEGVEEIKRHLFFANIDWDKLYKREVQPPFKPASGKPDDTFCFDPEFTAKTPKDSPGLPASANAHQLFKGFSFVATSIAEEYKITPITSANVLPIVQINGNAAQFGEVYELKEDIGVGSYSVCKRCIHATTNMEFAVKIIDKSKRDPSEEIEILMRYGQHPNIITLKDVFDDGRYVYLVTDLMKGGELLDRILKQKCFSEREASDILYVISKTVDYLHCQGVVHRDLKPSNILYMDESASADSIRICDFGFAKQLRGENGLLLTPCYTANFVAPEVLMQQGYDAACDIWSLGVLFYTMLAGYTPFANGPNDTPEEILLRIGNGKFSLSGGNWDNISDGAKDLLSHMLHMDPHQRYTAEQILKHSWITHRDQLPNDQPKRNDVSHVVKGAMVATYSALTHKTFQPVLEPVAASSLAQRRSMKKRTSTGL
Chain of cGMP-dependent protein kinase 2 (Homo sapiens) (Q13237 whole entry, the tested form may be a part): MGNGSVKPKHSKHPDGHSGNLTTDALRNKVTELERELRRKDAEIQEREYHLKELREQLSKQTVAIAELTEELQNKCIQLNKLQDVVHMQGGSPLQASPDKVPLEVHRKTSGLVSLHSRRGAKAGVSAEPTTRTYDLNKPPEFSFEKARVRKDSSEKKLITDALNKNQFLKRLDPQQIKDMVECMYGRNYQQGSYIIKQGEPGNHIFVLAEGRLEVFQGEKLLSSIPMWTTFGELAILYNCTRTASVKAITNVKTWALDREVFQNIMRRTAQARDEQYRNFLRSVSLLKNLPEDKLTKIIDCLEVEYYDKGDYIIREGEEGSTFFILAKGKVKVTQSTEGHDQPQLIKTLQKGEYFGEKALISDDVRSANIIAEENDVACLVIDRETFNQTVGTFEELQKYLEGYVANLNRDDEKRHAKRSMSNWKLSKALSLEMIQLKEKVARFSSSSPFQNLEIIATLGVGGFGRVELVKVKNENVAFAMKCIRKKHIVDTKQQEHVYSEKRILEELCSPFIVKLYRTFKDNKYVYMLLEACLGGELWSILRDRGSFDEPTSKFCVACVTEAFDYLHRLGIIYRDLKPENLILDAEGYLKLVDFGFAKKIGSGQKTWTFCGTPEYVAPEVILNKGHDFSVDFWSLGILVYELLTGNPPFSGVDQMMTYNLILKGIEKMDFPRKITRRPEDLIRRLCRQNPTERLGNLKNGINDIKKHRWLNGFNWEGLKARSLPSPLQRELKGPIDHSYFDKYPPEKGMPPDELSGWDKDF
Chain of Phosphorylase b kinase gamma catalytic chain, skeletal muscle/heart isoform (Homo sapiens) (Q16816 whole entry, looked up, the tested form may be a part, canonical isoform): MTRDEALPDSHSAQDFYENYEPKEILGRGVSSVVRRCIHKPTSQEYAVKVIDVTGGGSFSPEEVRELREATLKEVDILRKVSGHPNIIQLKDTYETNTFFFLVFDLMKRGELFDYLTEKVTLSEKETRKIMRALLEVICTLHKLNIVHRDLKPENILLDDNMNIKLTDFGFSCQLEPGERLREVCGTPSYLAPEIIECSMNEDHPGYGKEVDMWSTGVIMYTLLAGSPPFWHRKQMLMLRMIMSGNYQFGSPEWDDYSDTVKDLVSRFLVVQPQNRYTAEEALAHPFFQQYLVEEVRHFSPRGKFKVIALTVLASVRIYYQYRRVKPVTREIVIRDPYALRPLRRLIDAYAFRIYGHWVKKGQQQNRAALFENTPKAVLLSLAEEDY
Chain of Calcium-dependent protein kinase 1 (Plasmodium falciparum) (P62344 2-524 limits assumed): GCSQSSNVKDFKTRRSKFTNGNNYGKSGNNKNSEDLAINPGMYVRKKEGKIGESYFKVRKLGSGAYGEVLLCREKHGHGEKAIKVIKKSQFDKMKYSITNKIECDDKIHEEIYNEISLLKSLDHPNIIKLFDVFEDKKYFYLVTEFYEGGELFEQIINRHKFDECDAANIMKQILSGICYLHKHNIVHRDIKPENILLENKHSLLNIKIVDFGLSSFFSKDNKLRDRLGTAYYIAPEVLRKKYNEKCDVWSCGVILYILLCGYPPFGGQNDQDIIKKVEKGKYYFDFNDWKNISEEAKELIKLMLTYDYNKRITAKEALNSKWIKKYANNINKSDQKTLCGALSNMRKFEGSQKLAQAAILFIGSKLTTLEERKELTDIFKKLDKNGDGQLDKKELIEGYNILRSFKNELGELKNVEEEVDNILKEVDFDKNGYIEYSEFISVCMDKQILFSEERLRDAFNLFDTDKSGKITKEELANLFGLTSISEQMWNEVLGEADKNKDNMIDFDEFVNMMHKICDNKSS
Chain of Beta-adrenergic receptor kinase 1 (Homo sapiens) (P25098 whole entry, the tested form may be a part): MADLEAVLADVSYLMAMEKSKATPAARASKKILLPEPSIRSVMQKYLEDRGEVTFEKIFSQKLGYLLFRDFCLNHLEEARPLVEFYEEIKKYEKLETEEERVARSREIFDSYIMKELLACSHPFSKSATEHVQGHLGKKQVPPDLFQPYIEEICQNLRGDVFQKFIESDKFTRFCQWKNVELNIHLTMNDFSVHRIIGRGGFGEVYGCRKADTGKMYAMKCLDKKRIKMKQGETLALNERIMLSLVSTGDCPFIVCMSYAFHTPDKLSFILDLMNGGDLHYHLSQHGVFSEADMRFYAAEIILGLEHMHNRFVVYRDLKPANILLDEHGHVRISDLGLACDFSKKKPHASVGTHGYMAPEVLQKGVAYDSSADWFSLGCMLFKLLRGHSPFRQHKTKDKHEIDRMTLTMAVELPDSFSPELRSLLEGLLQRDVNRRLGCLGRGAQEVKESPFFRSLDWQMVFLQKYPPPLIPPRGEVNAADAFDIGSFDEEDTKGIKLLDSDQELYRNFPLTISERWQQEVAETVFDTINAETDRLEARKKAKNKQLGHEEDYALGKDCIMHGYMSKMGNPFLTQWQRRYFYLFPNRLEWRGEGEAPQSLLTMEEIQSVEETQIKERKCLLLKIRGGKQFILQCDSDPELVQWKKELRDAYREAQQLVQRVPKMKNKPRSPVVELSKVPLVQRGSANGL
Chain of High affinity nerve growth factor receptor (Homo sapiens) (P04629 33-796 limits assumed): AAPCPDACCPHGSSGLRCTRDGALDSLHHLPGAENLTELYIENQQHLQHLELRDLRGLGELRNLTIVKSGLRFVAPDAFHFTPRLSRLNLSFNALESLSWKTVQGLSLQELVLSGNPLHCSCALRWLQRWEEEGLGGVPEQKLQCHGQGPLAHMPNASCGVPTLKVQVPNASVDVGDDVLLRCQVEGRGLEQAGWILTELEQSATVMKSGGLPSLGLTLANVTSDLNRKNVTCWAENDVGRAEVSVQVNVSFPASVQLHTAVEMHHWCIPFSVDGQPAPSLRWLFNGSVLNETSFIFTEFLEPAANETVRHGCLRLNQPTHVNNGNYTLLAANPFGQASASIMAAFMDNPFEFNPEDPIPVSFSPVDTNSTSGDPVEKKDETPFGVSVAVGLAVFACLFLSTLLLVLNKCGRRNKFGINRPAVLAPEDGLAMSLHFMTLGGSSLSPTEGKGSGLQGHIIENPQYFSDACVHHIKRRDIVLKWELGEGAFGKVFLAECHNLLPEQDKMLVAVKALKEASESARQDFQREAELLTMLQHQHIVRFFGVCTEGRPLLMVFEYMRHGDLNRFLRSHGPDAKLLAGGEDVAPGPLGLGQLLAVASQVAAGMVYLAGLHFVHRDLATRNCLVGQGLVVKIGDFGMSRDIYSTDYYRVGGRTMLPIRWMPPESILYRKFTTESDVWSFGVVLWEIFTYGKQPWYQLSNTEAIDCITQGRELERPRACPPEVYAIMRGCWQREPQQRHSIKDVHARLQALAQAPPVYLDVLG
Chain of Tyrosine-protein kinase HCK (Homo sapiens) (P08631 2-526 limits assumed): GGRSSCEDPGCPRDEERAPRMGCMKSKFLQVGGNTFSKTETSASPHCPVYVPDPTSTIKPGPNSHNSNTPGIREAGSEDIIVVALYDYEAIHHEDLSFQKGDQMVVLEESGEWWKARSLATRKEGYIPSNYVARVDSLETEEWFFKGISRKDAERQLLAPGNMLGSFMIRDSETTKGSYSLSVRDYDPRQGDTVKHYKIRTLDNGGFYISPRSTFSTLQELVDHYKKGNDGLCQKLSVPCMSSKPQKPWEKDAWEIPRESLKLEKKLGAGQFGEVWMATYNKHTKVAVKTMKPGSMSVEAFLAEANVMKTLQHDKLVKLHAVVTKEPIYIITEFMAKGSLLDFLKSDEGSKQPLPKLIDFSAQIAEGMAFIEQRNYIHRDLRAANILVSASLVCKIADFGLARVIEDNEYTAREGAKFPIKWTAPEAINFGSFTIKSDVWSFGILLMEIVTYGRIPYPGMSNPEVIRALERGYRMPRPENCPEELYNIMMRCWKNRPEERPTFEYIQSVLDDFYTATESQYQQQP
Chain of Homeodomain-interacting protein kinase 4 (Homo sapiens) (Q8NE63 whole entry, the tested form may be a part): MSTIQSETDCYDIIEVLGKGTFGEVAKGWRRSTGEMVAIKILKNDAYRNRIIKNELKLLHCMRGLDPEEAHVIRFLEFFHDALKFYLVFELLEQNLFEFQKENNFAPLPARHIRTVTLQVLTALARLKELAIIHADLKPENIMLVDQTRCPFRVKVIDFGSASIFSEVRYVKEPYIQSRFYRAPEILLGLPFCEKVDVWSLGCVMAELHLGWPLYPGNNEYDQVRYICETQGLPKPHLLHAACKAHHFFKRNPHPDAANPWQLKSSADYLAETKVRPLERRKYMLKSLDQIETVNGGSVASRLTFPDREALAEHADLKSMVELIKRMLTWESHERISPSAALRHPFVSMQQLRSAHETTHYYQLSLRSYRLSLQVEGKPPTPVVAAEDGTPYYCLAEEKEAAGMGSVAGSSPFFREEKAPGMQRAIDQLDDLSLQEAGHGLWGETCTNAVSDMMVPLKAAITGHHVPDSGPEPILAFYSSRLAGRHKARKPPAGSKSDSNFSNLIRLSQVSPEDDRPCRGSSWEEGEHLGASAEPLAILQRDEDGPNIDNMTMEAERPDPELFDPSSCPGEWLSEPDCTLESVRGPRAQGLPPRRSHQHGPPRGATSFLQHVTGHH

What does the source list for `Cc1ccc(NC(=O)c2ccc(CN(CCN(C)C)C(=O)c3cccnc3)cc2)cc1Nc1nccc(-c2cccnc2)n1`?
Activity [1]: 87%; Activity [2]: 97%; Activity [3]: 97%; Activity [4]: 94%; Activity [5]: 86%; Activity [6]: 100%; Activity [7]: 83%; Activity [8]: 82%; Activity [9]: 100%; Activity [10]: 100%; Activity [11]: 77%; Activity [12]: 2.2%; Activity [13]: 100%; Activity [14]: 89%; Activity [15]: 95%; Activity [16]: 93%; Activity [17]: 95%; Activity [18]: 100%; Activity [19]: 74%; Activity [20]: 100%; Activity [21]: 100%; inhibition [22]: Dose-dependent effect
